Calls of active or inactive are those of the source. The calls are words filed in the database; no cut-off is given here.

Data set [1] in a line: Cytotoxicity against mouse RAW264 cells assessed as cell survival at 5 uM relative to control. The format is toxicity. The settings on record: read-out: Survival.
Data set [2] is described as follows: Inhibition of RANKL-stimulated osteoclastogenesis in mouse RAW264 cells assessed as reduction in TRAP activity after 4 days in presence of RANKL. The format is functional, cell-based. In a few lines:
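Murine RAW264 cells differentiated with RANKL (50 ng/mL) for 4 days, with or without compound at a range of concentrations. TRAP activity was read as absorbance at 405 nm, and the IC50 was taken from inhibition of RANKL-induced TRAP up-regulation. Cytotoxicity toward RAW264 cells was also checked.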

Data set [3] has as its system RAW264. Kind of data set: Inhibition of RANKL-stimulated osteoclastogenesis in mouse RAW264 cells assessed reduction in TRAP-positive multinucleated cells at 20 uM after 4 days in presence of RANKL by TRAP-staining based microscopic analysis. The format is functional, cell-based. The method in brief: (§1)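 RAW264 cells were treated with RANKL (50 ng/mL) plus compound at 10 or 20 μM, or without compound, for 4 days. They were then stained with TRAP-staining solution, which stains positive cells red. TRAP-positive multinuclear cells (≥3 nuclei) were counted by microscopy.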

Data set [4] concerns RAW264. In words: Inhibition of RANKL-stimulated osteoclastogenesis in mouse RAW264 cells assessed reduction in TRAP-positive multinucleated cells at 10 uM after 4 days in presence of RANKL by TRAP-staining based microscopic analysis. The format is functional, cell-based. The method in brief:
as §1

`C[C@]12C[C@@H](O)C(=O)[C@](C)(CO)[C@@H]1CC[C@@]1(C)c3cocc3CC[C@H]21` [ISOSPONGIADIOL]: in data set [1], the viability at 5 µM came out at 96%. In addition, the 50% inhibitory concentration (IC50) in data set [2] is above 50 µM.

As for `CC(C)CN1CC2=C(CC[C@@H]3[C@@]4(C)CCC[C@](C)(C(=O)O)[C@@H]4CC[C@@]23C)C1=O`, the viability at 5 µM in data set [1] amounted to 100%. Moreover, the 50% inhibitory concentration (IC50) in data set [2] is above 50 µM.

As for `C[C@]12CCC[C@](C)(C(=O)O)[C@@H]1CC[C@@]1(C)c3cocc3CC[C@H]21`, the viability at 5 µM in data set [1] amounted to 100%. Further, the IC50 in data set [2] was above 50 µM.

Take `C[C@]12CC(=O)[C@@H](O)[C@](C)(CO)[C@@H]1CC[C@@]1(C)c3cocc3CC[C@H]21` [SPONGIADIOL]: the viability at 5 µM in data set [1] is 97%. Besides, the IC50 in data set [2] was above 50 µM.

With `C[C@]12CCC[C@](C)(C(=O)O)[C@@H]1CC[C@@]1(C)C3=C(CC[C@H]21)CN(CCc1ccccc1)C3=O`, the viability at 5 µM in data set [1] was 97%. Moreover, the IC50 in data set [2] is above 50 µM.

As to `CC(C)CCN1CC2=C(C1=O)[C@]1(C)CC[C@@H]3[C@](C)(CCC[C@]3(C)C(=O)O)[C@H]1CC2`, in data set [1], the viability at 5 µM was 100%. Besides, in data set [2], the 50% inhibitory concentration (IC50) is above 50 µM.

With `CC(C)CN1CC2=C(C1=O)[C@]1(C)CC[C@@H]3[C@](C)(CCC[C@]3(C)C(=O)O)[C@H]1CC2`, the viability at 5 µM in data set [1] turned out to be 100%. In data set [2], the IC50 was above 50 µM.

For the compound `CO[C@H]1O[C@@H](OC)C2=C1CC[C@@H]1[C@@]3(C)CCC[C@](C)(C(=O)O)[C@@H]3CC[C@@]21C`, the viability at 5 µM in data set [1] is 98%. Further, the IC50 in data set [2] was above 50 µM.

On to `CC(C)CCN1CC2=C(CC[C@@H]3[C@@]4(C)CCC[C@](C)(C(=O)O)[C@@H]4CC[C@@]23C)C1=O`, for which the viability at 5 µM in data set [1] amounted to 87%. Also, the inhibition entry in the data set on RAW264 [3] was “Active”. In data set [2], the half-inhibitory concentration (IC50) is 18 µM.

For `C[C@]12CCC[C@](C)(C(=O)O)[C@@H]1CC[C@@]1(C)C3=C(CC[C@H]21)C(=O)N(CCc1ccccc1)C3`, the viability at 5 µM in data set [1] turned out to be 100%. Also, in the data set on RAW264 [4], the inhibition entry is “Active”. For the same compound, the IC50 in data set [2] turned out to be 13 µM.

`C[C@]12CCC[C@](C)(C(=O)O)[C@@H]1CC[C@@]1(C)C3=C(CC[C@H]21)CNC3=O`: in data set [1], the viability at 5 µM came out at 100%. Further, in data set [2], the IC50 was above 50 µM.

Usually IC50 stands for the concentration at which inhibition is half-maximal.

The record behind these values is ChEMBL document CHEMBL3865838, “Ceylonamides A-F, Nitrogenous Spongian Diterpenes That Inhibit RANKL-Induced Osteoclastogenesis, from the Marine Sponge Spongia ceylonensis” (J Nat Prod, 2016).
